Article PMC4862586 (The New England journal of medicine, 2015)

What was measured:
CLL = settings: cited from earlier work
[1] = tested on: patients with relapsed CLL; test: Phase 1–2 multicenter study: safety, adverse events; format: in vivo
relapsed CLL = test: Phase 1–2 multicenter study: clinical response; format: in vivo, human; settings: for Resolution of B symptoms: 16 patients with B symptoms at baseline
[2] = Pharmacokinetics in patients, cycle 1, non-compartmental analysis; format: in vivo; settings: human, po
phosphorylated Btk = test: Phosphorylation of Btk by intracellular flow cytometry; format: in vivo, human; settings: respective time points across all cohorts
Method in brief: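 Patients with relapsed CLL received oral drug continuously at 100, 175, 250 or 400 mg once daily (dose escalation) or 100 mg twice daily (phase 2 expansion). Phosphorylated Btk in blood samples was measured by intracellular flow cytometry.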

platelet aggregation = test: Platelet aggregation derived from blood of patients; format: in vivo, human; settings: blood of patients receiving the drug
[3] = tested on: pro-inflammatory cytokines; test: Pro-inflammatory cytokine levels in patients; format: in vivo, human; settings: from baseline to day 28 of treatment
Method in brief: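 Patients with relapsed CLL were dosed orally and continuously at 100–400 mg once daily or 100 mg twice daily. Change in serum cytokines from baseline was tested by Wilcoxon signed-rank. Only patients with baseline and every follow-up value were included, and there was no multiplicity adjustment.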

[4] = Serum immunoglobulins and immune cell numbers over time in patients; format: in vivo
primary CLL cells = test: B-cell receptor signaling in primary CLL cells; format: cell-based, human
EGFR = EGFR signaling; format: cell-based
Itk = target: T1, Itk (Homo sapiens, UniProt Q08881); test: Itk inhibition; format: cell-based
T1 sequence (Q08881 1-620): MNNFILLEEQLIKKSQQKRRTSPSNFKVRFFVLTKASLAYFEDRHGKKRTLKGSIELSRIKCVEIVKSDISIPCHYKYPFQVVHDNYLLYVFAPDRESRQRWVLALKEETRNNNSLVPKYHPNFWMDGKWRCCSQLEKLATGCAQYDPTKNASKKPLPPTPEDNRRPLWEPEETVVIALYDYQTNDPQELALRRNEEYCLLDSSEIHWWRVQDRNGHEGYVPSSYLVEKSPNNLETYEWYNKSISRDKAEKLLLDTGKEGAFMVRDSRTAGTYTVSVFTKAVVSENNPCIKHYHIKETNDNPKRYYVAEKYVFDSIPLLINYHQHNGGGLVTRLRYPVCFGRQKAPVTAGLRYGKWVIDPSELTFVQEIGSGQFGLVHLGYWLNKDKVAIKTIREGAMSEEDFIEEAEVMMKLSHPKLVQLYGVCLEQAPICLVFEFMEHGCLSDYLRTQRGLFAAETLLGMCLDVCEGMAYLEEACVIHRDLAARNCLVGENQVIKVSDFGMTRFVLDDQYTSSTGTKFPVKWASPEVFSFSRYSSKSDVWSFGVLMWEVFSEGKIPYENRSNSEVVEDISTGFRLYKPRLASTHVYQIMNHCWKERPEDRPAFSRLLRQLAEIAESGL

natural killer cells = format: cell-based, human; settings: obinutuzumab-coated CLL cells
[5] = tested on: naturally occurring canine B-cell lymphomas; settings: cited from earlier work
[6] = all patients, median follow-up 14.3 months

In the case of `C=CC(=O)Nc1cccc(Nc2nc(Nc3ccc(OCCOC)cc3)ncc2F)c1` [CC-292], the Clinical results (CLL; CLL) is listed as “inferior clinical results compared with ibrutinib” and the Tolerability (CLL; human, in vivo) is listed as “well tolerated”.

With `CC#CC(=O)N1CCC[C@H]1c1nc(-c2ccc(C(=O)Nc3ccccn3)cc2)c2c(N)nccn12` [acalabrutinib, Acalabrutinib] the “Grade 5 event of pneumonia” value ([1]; N=61) was “† The all-grade column includes one patient with a Grade 5 event of pneumonia”, the “Adverse event Arthralgia, All Grades” value ([1]; human, in vivo) was 10 (16) number of patients (percent) and the “Adverse event Arthralgia, Grades 1–2” value ([1]; human, in vivo) was 9 (15) number of patients (percent). For the same compound, the “Adverse event Arthralgia, Grades 3–4” value ([1]; human, in vivo) was 1 (2) number of patients (percent), the “Adverse event Contusion, All Grades” value ([1]; human, in vivo) was 11 (18) number of patients (percent) and the “Adverse event Contusion, Grades 1–2” value ([1]; human, in vivo) was 11 (18) number of patients (percent). For the same compound, the “Adverse event Contusion, Grades 3–4” value ([1]; human, in vivo) was 0 (0) number of patients (percent), the “Adverse event Decreased weight, All Grades” value ([1]; human, in vivo) was 10 (16) number of patients (percent) and the “Adverse event Decreased weight, Grades 1–2” value ([1]; human, in vivo) was 10 (16) number of patients (percent). The “Adverse event Decreased weight, Grades 3–4” value ([1]; human, in vivo) was 0 (0) number of patients (percent), the “Adverse event Diarrhea, All Grades” value ([1]; human, in vivo) was 24 (39) number of patients (percent) and the “Adverse event Diarrhea, Grades 1–2” value ([1]; human, in vivo) was 23 (38) number of patients (percent). The “Adverse event Diarrhea, Grades 3–4” value ([1]; human, in vivo) was 1 (2) number of patients (percent), the “Adverse event Fatigue, All Grades” value ([1]; human, in vivo) was 13 (21) number of patients (percent) and the “Adverse event Fatigue, Grades 1–2” value ([1]; human, in vivo) was 11 (18) number of patients (percent). For the same compound, the “Adverse event Fatigue, Grades 3–4” value ([1]; human, in vivo) was 2 (3) number of patients (percent), the “Adverse event Headache, All Grades” value ([1]; human, in vivo) was 26 (43) number of patients (percent) and the “Adverse event Headache, Grades 1–2” value ([1]; human, in vivo) was 26 (43) number of patients (percent). The “Adverse event Headache, Grades 3–4” value ([1]; human, in vivo) was 0 (0) number of patients (percent), the “Adverse event Hypertension, All Grades” value ([1]; human, in vivo) was 12 (20) number of patients (percent) and the “Adverse event Hypertension, Grades 1–2” value ([1]; human, in vivo) was 8 (13) number of patients (percent). For the same compound, the “Adverse event Hypertension, Grades 3–4” value ([1]; human, in vivo) was 4 (7) number of patients (percent), the “Adverse event Increased weight, All Grades” value ([1]; human, in vivo) was 16 (26) number of patients (percent) and the “Adverse event Increased weight, Grades 1–2” value ([1]; human, in vivo) was 15 (25) number of patients (percent). The “Adverse event Increased weight, Grades 3–4” value ([1]; human, in vivo) was 1 (2) number of patients (percent), the “Adverse event Nausea, All Grades” value ([1]; human, in vivo) was 12 (20) number of patients (percent) and the “Adverse event Nausea, Grades 1–2” value ([1]; human, in vivo) was 12 (20) number of patients (percent). For the same compound, the “Adverse event Nausea, Grades 3–4” value ([1]; human, in vivo) was 0 (0) number of patients (percent), the “Adverse event Peripheral edema, All Grades” value ([1]; human, in vivo) was 13 (21) number of patients (percent) and the “Adverse event Peripheral edema, Grades 1–2” value ([1]; human, in vivo) was 13 (21) number of patients (percent). The “Adverse event Peripheral edema, Grades 3–4” value ([1]; human, in vivo) was 0 (0) number of patients (percent), the “Adverse event Petechiae, All Grades” value ([1]; human, in vivo) was 10 (16) number of patients (percent) and the “Adverse event Petechiae, Grades 1–2” value ([1]; human, in vivo) was 10 (16) number of patients (percent). The “Adverse event Petechiae, Grades 3–4” value ([1]; human, in vivo) was 0 (0) number of patients (percent), the “Adverse event Pyrexia, All Grades” value ([1]; human, in vivo) was 14 (23) number of patients (percent) and the “Adverse event Pyrexia, Grades 1–2” value ([1]; human, in vivo) was 12 (20) number of patients (percent). The “Adverse event Pyrexia, Grades 3–4” value ([1]; human, in vivo) was 2 (3) number of patients (percent), the “Adverse event Upper respiratory tract infection, All Grades” value ([1]; human, in vivo) was 14 (23) number of patients (percent) and the “Adverse event Upper respiratory tract infection, Grades 1–2” value ([1]; human, in vivo) was 14 (23) number of patients (percent). For the same compound, the “Adverse event Upper respiratory tract infection, Grades 3–4” value ([1]; human, in vivo) was 0 (0) number of patients (percent), the “Most common adverse events: diarrhea” value ([1]; human, in vivo) was 39% and the “Most common adverse events: headache” value ([1]; human, in vivo) was 43%. For the same compound, the “Most common adverse events: increased weight” value ([1]; human, in vivo) was 26%, the “Most common adverse events: pyrexia” value ([1]; human, in vivo) was 23% and the “Most common adverse events: upper respiratory tract infection” value ([1]; human, in vivo) was 23%. The Dose-limiting toxicities ([1]; in vivo) was “No dose-limiting toxicities”, the “Major hemorrhage or atrial fibrillation” value ([1]; in vivo) was “No major hemorrhage or atrial fibrillation” and the “Severe diarrhea, rash, arthralgia/myalgia, bruising and bleeding events” value ([1]; in vivo) was “rare”. For the same compound, the “Tolerability of long-term therapy” value ([1]; in vivo) was “well tolerated”, the Response rate (relapsed CLL; 4 patients with prior idelalisib therapy) was 100% and the “Resolution of B symptoms” value (relapsed CLL; by cycle 4) was 88 % of patients. For the same compound, the “Resolution of B symptoms” value (relapsed CLL; by cycle 9) was 100 % of patients, the Response rate (relapsed CLL; 18 patients with del(17)(p13.1)) was 100% and the “Patients experiencing reduction in lymphadenopathy” value (relapsed CLL; 59 of 60 patients) was 98%. For the same compound, the Progression-free survival events (relapsed CLL; a death from pneumonia (13 months) and a single progression (16 months)) was 2 events, the “Best overall response rate (partial response and partial response with lymphocytosis)” value (relapsed CLL; [6]) was 95% and the “Partial response with lymphocytosis” value (relapsed CLL; [6]) was 10%. The Stable disease (relapsed CLL; [6]) was 5%, the “Cases of Richter’s transformation” value (relapsed CLL; median follow-up 14.3 months) was “No cases” and the “Improvements in hemoglobin levels, platelet count and absolute neutrophil count” value (relapsed CLL; patients with baseline cytopenia) was “noted in the great majority of patients”. The Absorption and elimination ([2]; in vivo) was “rapidly absorbed and eliminated”, the half-life ([2]; plasma) was roughly 1 h and the “Phosphorylated Btk after treatment” value (phosphorylated Btk) was “complete loss of phosphorylated Btk”. The Platelet aggregation (platelet aggregation) was “not the former”, the Pro-inflammatory cytokines [3] was “decreased significantly” and the “Serum IgG, IgA and IgM over time” value ([4]; excluding patients receiving intravenous immunoglobulin) was “did not demonstrate significant change”. The “T cell (CD4+, CD8+), natural killer cell and monocyte numbers over time” value ([4]; human, in vivo) was “no clinically significant change”, the “Inhibition of B-cell receptor signaling” value (primary CLL cells) was “dose-dependent inhibition” and the “Inhibition of EGFR signaling” value (EGFR) was “does not inhibit”. The Itk inhibition (Itk) was “lack of Itk inhibition”, the “Inhibition of antibody-mediated killing by natural killer cells” value (natural killer cells) was “does not inhibit” and the Clinical responses [5] was “objective clinical responses”.
